What all share (type): nucleic-acid assay
The subject of test [1] is Nucleic Acid. The test is described as follows: Displacement of thiazole orange from synthetic oligo 22G DNA G-quadruplex by fluorescence displacement assay. The method in brief:
(§1)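 Compound titrated into 0.25 µM oligonucleotide (22G quadruplex or 17 bp duplex) with thiazole orange in 10 mM cacodylate, pH 7.4, plus 100 mM KCl. Full fluorescence spectrum recorded after each addition and peak area plotted against compound concentration. Concentration cutting the area by 50% taken as IC50; binding constant calculated from a simple competitive binding model.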

For test [2], the system named is Nucleic Acid. As to the kind of experiment: Displacement of thiazole orange from synthetic oligo 17bp DNA duplex by fluorescence displacement assay. In a few lines:
as §1

Test [3] relates to Nucleic Acid. As to the kind of experiment: Binding affinity to human telomeric DNA G-quadruplex assessed as change in melting temperature at 0.5 uM by fluorescein-rhodamine based FRET assay. The method in brief:
(§2)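 Human telomeric-repeat G-quadruplex oligo carrying a 5'/3' fluorescein–rhodamine FRET pair. Compound at 0.5 µM with the oligo at half that concentration, in 10 mM cacodylate, 100 mM NaCl, pH 7.4. Heated from 20 to 80 °C at 1 °C/min with a 2 min equilibration at each step. Emission read at 518 nm; Tm taken from the melting curve, ΔTm against no compound.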

Test [4] relates to Nucleic Acid. As to the kind of experiment: Binding affinity to human telomeric DNA G-quadruplex assessed as melting temperature at 0.5 uM by fluorescein-rhodamine based FRET assay. The method in brief:
as §2

Test [5] relates to Nucleic Acid. As to the kind of experiment: Selectivity for synthetic oligo 22G DNA G-quadruplex over synthetic oligo 17bp DNA duplex. The method in brief:
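Ratio of the thiazole-orange displacement binding constant for the 22G quadruplex to that for the 17 bp duplex. Both constants come from titrating compound into 0.25 µM oligo with dye in 10 mM cacodylate, pH 7.4, 100 mM KCl, taking the 50% loss of peak area as IC50, and applying a competitive binding model.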

The test system of test [6] is Nucleic Acid. As to the kind of experiment: Binding affinity to human telomeric DNA assessed as equilibrium binding constant by SPR. In a few lines:
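SPR steady-state analysis against human telomeric quadruplex and duplex DNA, with multiple injections over a range of drug concentrations. Binding constants derived from the relative instrument response.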

Test [7] relates to Nucleic Acid. The test is described as follows: Binding affinity to DNA G-quadruplex.

Take `O=C(NCCN1CCNCC1)c1cc(=O)c2ccc3ccccc3c2[nH]1`: the K with Nucleic Acid [1] came out at 0.53 ×10⁵ /M; in the test with Nucleic Acid [2], 2.5 ×10⁵ /M. Further, the ΔTm in the test with Nucleic Acid [3] came to 1.27 °C. Further, in the test on Nucleic Acid [4], the Tm came out at 52.5 °C. Besides, the Ratio in the test on Nucleic Acid [5] amounted to 0.21.
Regarding `CN(C)c1ccc(NC(=O)c2cc(=O)c3ccc4ccccc4c3[nH]2)cc1`, the values for the K in the test on Nucleic Acid [1], in the test with Nucleic Acid [2] and with Nucleic Acid [6] were 3.9 ×10⁵ /M, 0.53 ×10⁵ /M and 0.3 ×10⁵ /M, respectively. Further, the thermal shift (ΔTm) in the test with Nucleic Acid [3] amounted to 0.41 °C. The Tm in the test on Nucleic Acid [4] turned out to be 51.6 °C. Further, the Ratio in the test on Nucleic Acid [5] came out at 7.4.
As for `O=C(NCCN1CCNCC1)c1c[nH]c2c(ccc3ccccc32)c1=O`, the K was found to be 0.3 ×10⁵ /M in the test with Nucleic Acid [1] and 0.75 ×10⁵ /M in the test with Nucleic Acid [2]. Besides, the ΔTm in the test on Nucleic Acid [3] worked out at 1.19 °C. The Tm in the test on Nucleic Acid [4] amounted to 52.4 °C. In the test with Nucleic Acid [5], the Ratio turned out to be 0.4.
In the case of `O=C(Nc1ccncc1)c1cc(=O)c2ccc3ccccc3c2[nH]1`, the K was 0.42 ×10⁵ /M with Nucleic Acid [1] and 0.5 ×10⁵ /M in the test with Nucleic Acid [2]. Also, the ΔTm with Nucleic Acid [3] amounted to 0.69 °C. The Tm in the test on Nucleic Acid [4] worked out at 51.9 °C. Further, in the test with Nucleic Acid [5], the Ratio worked out at 0.84.
In the case of `O=C(NCCN1CCCC1)c1c[nH]c2c(ccc3ccccc32)c1=O`, the figures for the K with Nucleic Acid [1], in the test with Nucleic Acid [2] and in the test with Nucleic Acid [6] were 0.53 ×10⁵ /M, 0.21 ×10⁵ /M and 0.4 ×10⁵ /M, respectively. For the same compound, the ΔTm in the test on Nucleic Acid [3] worked out at 4.36 °C. Besides, the Tm with Nucleic Acid [4] is 56 °C. In addition, in the test with Nucleic Acid [5], the Ratio was 2.5.
For `CN(C)c1ccc(NC(=O)c2c[nH]c3c(ccc4ccccc43)c2=O)cc1`, the K in the test with Nucleic Acid [1] came to 0.53 ×10⁵ /M; with Nucleic Acid [2], 0.74 ×10⁵ /M. Besides, the ΔTm in the test with Nucleic Acid [3] worked out at 0.19 °C. Besides, the Tm with Nucleic Acid [4] was found to be 51.4 °C. Besides, in the test with Nucleic Acid [5], the Ratio was determined as 0.71.
`CN(C)CCCNC(=O)c1cc2[nH]c3c(cnc4ccc([N+](=O)[O-])cc43)c(=O)c2n1C` gave a Kapp in the test on Nucleic Acid [7] of 2.7 ×10⁴ /M.
Turning to `O=C(Nc1ccccc1)c1c[nH]c2c(ccc3ccccc32)c1=O`, the values for the K in the test with Nucleic Acid [1] and with Nucleic Acid [2] were 1.4 ×10⁵ /M and 6 ×10⁵ /M, respectively. The ΔTm in the test with Nucleic Acid [3] was 1.05 °C. In the test on Nucleic Acid [4], the Tm was 52.3 °C. For the same compound, the Ratio in the test on Nucleic Acid [5] turned out to be 0.22.
Turning to `O=C(NCCN1CCCCC1)c1c[nH]c2c(ccc3ccccc32)c1=O`, the results for the K in the test with Nucleic Acid [1] and with Nucleic Acid [2] were 2.5 ×10⁵ /M and 0.24 ×10⁵ /M, respectively. Also, the ΔTm in the test on Nucleic Acid [3] is 5.17 °C. Besides, in the test with Nucleic Acid [4], the Tm amounted to 56.4 °C. Also, the Ratio in the test with Nucleic Acid [5] was determined as 10.4.
For `CN1CCN(CCNC(=O)c2c[nH]c3c(ccc4ccccc43)c2=O)CC1`, the K came to 0.19 ×10⁵ /M with Nucleic Acid [1], 0.5 ×10⁵ /M in the test with Nucleic Acid [2] and 0.5 ×10⁵ /M with Nucleic Acid [6]. Moreover, the ΔTm in the test with Nucleic Acid [3] was found to be 3.69 °C. Moreover, in the test with Nucleic Acid [4], the Tm was 54.9 °C. For the same compound, the Ratio in the test on Nucleic Acid [5] turned out to be 0.37.
For `O=C(NCCN1CCCC1)c1cc(=O)c2ccc3ccccc3c2[nH]1`, the results for the K with Nucleic Acid [1] and in the test with Nucleic Acid [2] were 0.23 ×10⁵ /M and 0.41 ×10⁵ /M, respectively. The ΔTm in the test on Nucleic Acid [3] amounted to 1.35 °C. In addition, in the test with Nucleic Acid [4], the Tm was 52.6 °C. In addition, in the test on Nucleic Acid [5], the Ratio was 0.55.
For `O=C(NCCN1CCCCC1)c1cc(=O)c2ccc3ccccc3c2[nH]1` the same measures were 0.05 ×10⁵ /M, 1.1 ×10⁵ /M, 1 °C, 52.2 °C and 0.05.
Taken in the same sequence, the figures for `O=C(Nc1ccncc1)c1c[nH]c2c(ccc3ccccc32)c1=O` were 1.4 ×10⁵ /M, 2.5 ×10⁵ /M, 5.29 °C, 56.5 °C and 0.51.

(Values after ChEMBL document CHEMBL1153326, “Benzo(h)quinoline derivatives as G-quadruplex binding agents” (Bioorg Med Chem Lett, 2009).)
